Reference: ChEMBL document CHEMBL1687804, “Comparative efficacies of human simulated exposures of telavancin and vancomycin against methicillin-resistant Staphylococcus aureus with a range of vancomycin MICs in a murine pneumonia model” (Antimicrob Agents Chemother, 2010)
Values after ≈ are worked out from the molar mass of the structure shown. Active and inactive are the calls of the source. The rule behind the calls is not given here.

Key:
[1] = tested on: Staphylococcus aureus; experiment: Antibacterial activity against vancomycin-intermediate Staphylococcus aureus isolate 454 (NRS404) by broth microdilution assay; format: functional
Method in brief: (§1)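 MIC by broth microdilution using dry-form panels, run in triplicate per isolate; modal MIC reported. Isolates were stored at −80°C in skim milk and subcultured twice on Trypticase soy agar with 5% sheep blood at 35°C before use.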

[2] = tested on: Staphylococcus aureus; experiment: Antibacterial activity against hospital-associated methicillin-resistant Staphylococcus aureus isolate 152 by broth microdilution assay; format: functional; method in brief: as §1
[3] = tested on: Staphylococcus aureus; experiment: Antibacterial activity against vancomycin-intermediate Staphylococcus aureus isolate 440 (A6298) by broth microdilution assay; format: functional; method in brief: as §1
[4] = tested on: Staphylococcus aureus; experiment: Antibacterial activity against hospital-associated methicillin-resistant Staphylococcus aureus isolate 336 by broth microdilution assay; format: functional; method in brief: as §1
[5] = tested on: Staphylococcus aureus; experiment: Antibacterial activity against community-associated methicillin-resistant Staphylococcus aureus isolate 145 by broth microdilution assay; format: functional; method in brief: as §1
[6] = tested on: Staphylococcus aureus; experiment: Antibacterial activity against community-associated methicillin-resistant Staphylococcus aureus isolate 156 by broth microdilution assay; format: functional; method in brief: as §1
[7] = tested on: Staphylococcus aureus; experiment: Antibacterial activity against vancomycin-heteroresistant Staphylococcus aureus isolate 38 (Mu3) by broth microdilution assay; format: functional; method in brief: as §1
[8] = tested on: Staphylococcus aureus; experiment: Antibacterial activity against vancomycin-heteroresistant Staphylococcus aureus isolate 443 by broth microdilution assay; format: functional; method in brief: as §1
[9] = tested on: Staphylococcus aureus; experiment: Antibacterial activity against vancomycin-intermediate Staphylococcus aureus isolate 453 (NRS23) by broth microdilution assay; format: functional; method in brief: as §1
[10] = tested on: Staphylococcus aureus; experiment: Antibacterial activity against hospital-associated methicillin-resistant Staphylococcus aureus isolate 412 by broth microdilution assay; format: functional; method in brief: as §1
[11] = tested on: Staphylococcus aureus; experiment: Antibacterial activity against hospital-associated methicillin-resistant Staphylococcus aureus isolate 360 by broth microdilution assay; format: functional; method in brief: as §1
[12] = tested on: Staphylococcus aureus; experiment: Antibacterial activity against vancomycin-intermediate Staphylococcus aureus isolate 435 by broth microdilution assay; format: functional; method in brief: as §1
[13] = tested on: Staphylococcus aureus; experiment: Antibacterial activity against hospital-associated methicillin-resistant Staphylococcus aureus isolate 56 (494) by broth microdilution assay; format: functional; method in brief: as §1
[14] = tested on: Staphylococcus aureus; experiment: Antibacterial activity against vancomycin-heteroresistant Staphylococcus aureus isolate 443 infected in neutropenic BALB/c mouse lung infection model assessed as reduction of CFU at 40 mg/kg, sc administered every 12 hrs measured after 48 hrs; also: unit not given here
[15] = tested on: Staphylococcus aureus; experiment: Antibacterial activity against community-associated methicillin-resistant Staphylococcus aureus isolate 145 infected in neutropenic BALB/c mouse lung infection model assessed as reduction of CFU at 40 mg/kg, sc administered every 12 hrs measured after 24 hrs; also: unit not given here
[16] = tested on: Staphylococcus aureus; experiment: Antibacterial activity against hospital-associated methicillin-resistant Staphylococcus aureus isolate 336 infected in neutropenic BALB/c mouse lung infection model assessed as reduction of CFU at 40 mg/kg, sc administered every 12 hrs measured after 24 hrs; also: unit not given here
[17] = tested on: Staphylococcus aureus; experiment: Antibacterial activity against hospital-associated methicillin-resistant Staphylococcus aureus isolate 56 (494) infected in neutropenic BALB/c mouse lung infection model assessed as reduction of CFU at 40 mg/kg, sc administered every 12 hrs measured after 24 hrs; also: unit not given here
[18] = tested on: Staphylococcus aureus; experiment: Antibacterial activity against vancomycin-heteroresistant Staphylococcus aureus isolate 443 infected in neutropenic BALB/c mouse lung infection model assessed as reduction of CFU at 40 mg/kg, sc administered every 12 hrs measured after 24 hrs; also: unit not given here
[19] = tested on: Staphylococcus aureus; experiment: Antibacterial activity against hospital-associated methicillin-resistant Staphylococcus aureus isolate 336 infected in neutropenic BALB/c mouse lung infection model assessed as reduction of CFU at 40 mg/kg, sc administered every 12 hrs measured after 48 hrs; also: unit not given here
[20] = tested on: Staphylococcus aureus; experiment: Antibacterial activity against vancomycin-intermediate Staphylococcus aureus isolate 453 (NRS23) infected in neutropenic BALB/c mouse lung infection model assessed as reduction of CFU at 40 mg/kg, sc administered every 12 hrs measured after 24 hrs; also: unit not given here
[21] = tested on: Staphylococcus aureus; experiment: Antibacterial activity against vancomycin-intermediate Staphylococcus aureus isolate 454 (NRS404) infected in neutropenic BALB/c mouse lung infection model assessed as reduction of CFU at 40 mg/kg, sc administered every 12 hrs measured after 24 hrs; also: unit not given here
[22] = tested on: Staphylococcus aureus; experiment: Antibacterial activity against community-associated methicillin-resistant Staphylococcus aureus isolate 145 infected in neutropenic BALB/c mouse lung infection model assessed as reduction of CFU at 40 mg/kg, sc administered every 12 hrs measured after 48 hrs; also: unit not given here
[23] = tested on: Staphylococcus aureus; experiment: Antibacterial activity against vancomycin-intermediate Staphylococcus aureus isolate 435 infected in neutropenic BALB/c mouse lung infection model assessed as reduction of CFU at 40 mg/kg, sc administered every 12 hrs measured after 48 hrs; also: unit not given here
[24] = tested on: Staphylococcus aureus; experiment: Antibacterial activity against vancomycin-heteroresistant Staphylococcus aureus isolate 38 (Mu3) infected in neutropenic BALB/c mouse lung infection model assessed as reduction of CFU at 40 mg/kg, sc administered every 12 hrs measured after 24 hrs
[25] = tested on: Staphylococcus aureus; experiment: Antibacterial activity against vancomycin-intermediate Staphylococcus aureus isolate 440 (A6298) infected in neutropenic BALB/c mouse lung infection model assessed as reduction of CFU at 40 mg/kg, sc administered every 12 hrs measured after 48 hrs
[26] = tested on: Staphylococcus aureus; experiment: Antibacterial activity against hospital-associated methicillin-resistant Staphylococcus aureus isolate 152 infected in neutropenic BALB/c mouse lung infection model assessed as reduction of CFU at 40 mg/kg, sc administered every 12 hrs measured after 24 hrs; also: unit not given here
[27] = tested on: Staphylococcus aureus; experiment: Antibacterial activity against vancomycin-intermediate Staphylococcus aureus isolate 435 infected in neutropenic BALB/c mouse lung infection model assessed as reduction of CFU at 40 mg/kg, sc administered every 12 hrs measured after 24 hrs; also: unit not given here
[28] = tested on: Staphylococcus aureus; experiment: Antibacterial activity against hospital-associated methicillin-resistant Staphylococcus aureus isolate 360 infected in neutropenic BALB/c mouse lung infection model assessed as reduction of CFU at 40 mg/kg, sc administered every 12 hrs measured after 24 hrs
[29] = tested on: Staphylococcus aureus; experiment: Antibacterial activity against vancomycin-intermediate Staphylococcus aureus isolate 453 (NRS23) infected in neutropenic BALB/c mouse lung infection model assessed as reduction of CFU at 40 mg/kg, sc administered every 12 hrs measured after 48 hrs; also: unit not given here
[30] = tested on: Staphylococcus aureus; experiment: Antibacterial activity against vancomycin-intermediate Staphylococcus aureus isolate 454 (NRS404) infected in neutropenic BALB/c mouse lung infection model assessed as reduction of CFU at 40 mg/kg, sc administered every 12 hrs measured after 48 hrs; also: unit not given here
[31] = tested on: Staphylococcus aureus; experiment: Antibacterial activity against vancomycin-intermediate Staphylococcus aureus isolate 440 (A6298) infected in neutropenic BALB/c mouse lung infection model assessed as reduction of CFU at 40 mg/kg, sc administered every 12 hrs measured after 24 hrs
[32] = tested on: Staphylococcus aureus; experiment: Antibacterial activity against hospital-associated methicillin-resistant Staphylococcus aureus isolate 412 infected in neutropenic BALB/c mouse lung infection model assessed as reduction of CFU at 40 mg/kg, sc administered every 12 hrs measured after 24 hrs; also: unit not given here
[33] = tested on: Staphylococcus aureus; experiment: Antibacterial activity against community-associated methicillin-resistant Staphylococcus aureus isolate 156 infected in neutropenic BALB/c mouse lung infection model assessed as reduction of CFU at 40 mg/kg, sc administered every 12 hrs measured after 24 hrs; also: unit not given here

SMILES | MIC [1] [µg/mL] | MIC [2] [µg/mL] | MIC [3] [µg/mL] | MIC [4] [µg/mL] | MIC [5] [µg/mL] | MIC [6] [µg/mL] | MIC [7] [µg/mL] | MIC [8] [µg/mL] | MIC [9] [µg/mL] | MIC [10] [µg/mL] | MIC [11] [µg/mL] | MIC [12] [µg/mL] | MIC [13] [µg/mL] | further results
CCCCCCCCCC(=O)N[C@@H](Cc1c[nH]c2ccccc12)C(=O)N[C@H](CC(N)=O)C(=O)N[C@@H](CC(=O)O)C(=O)N[C@@H]1C(=O)NCC(=O)N[C@@H](CCCN)C(=O)N[C@@H](CC(=O)O)C(=O)N[C@H](C)C(=O)N[C@@H](CC(=O)O)C(=O)NCC(=O)N[C@H](CO)C(=O)N[C@@H]([C@H](C)CC(=O)O)C(=O)N[C@@H](CC(=O)c2ccccc2N)C(=O)O[C@@H]1C | 1 (≈ 0.617 µM) | 0.5 (≈ 0.309 µM) | 1 (≈ 0.617 µM) | 0.5 (≈ 0.309 µM) | 0.5 (≈ 0.309 µM) | 0.5 (≈ 0.309 µM) | 0.5 (≈ 0.309 µM) | 0.5 (≈ 0.309 µM) | 1 (≈ 0.617 µM) | 0.5 (≈ 0.309 µM) | 0.5 (≈ 0.309 µM) | 0.5 (≈ 0.309 µM) | 0.5 (≈ 0.309 µM) | –
O=C(O)c1cn(C2CC2)c2cc(N3CCNCC3)c(F)cc2c1=O [CIPROFLOXACIN] | ≥ 16 | 0.5 (≈ 1.51 µM) | ≥ 16 | ≥ 16 | 8 (≈ 24.1 µM) | ≥ 16 | ≥ 16 | ≥ 16 | ≥ 16 | ≥ 16 | ≥ 16 | ≥ 16 | 0.5 (≈ 1.51 µM) | –
CCC[C@@H]1C[C@@H](C(=O)N[C@@H]([C@H]2O[C@H](SC)[C@H](O)[C@@H](O)[C@H]2O)[C@H](C)Cl)N(C)C1 [CLINDAMYCIN] | ≤ 0.5 | 0.125 (≈ 0.294 µM) | ≥ 8 | ≥ 8 | ≥ 8 | ≤ 0.5 | ≥ 8 | ≥ 8 | ≥ 8 | ≤ 0.5 | ≥ 8 | ≤ 0.5 | 0.25 (≈ 0.588 µM) | –
CCCCCCCCCCNCCN[C@@]1(C)C[C@H](O[C@H]2[C@H](Oc3c4cc5cc3Oc3ccc(cc3Cl)[C@@H](O)[C@@H](NC(=O)[C@@H](CC(C)C)NC)C(=O)N[C@@H](CC(N)=O)C(=O)N[C@H]5C(=O)N[C@H]3C(=O)N[C@H](C(=O)N[C@H](C(=O)O)c5cc(O)c(CNCP(=O)(O)O)c(O)c5-c5cc3ccc5O)[C@H](O)c3ccc(c(Cl)c3)O4)O[C@H](CO)[C@@H](O)[C@@H]2O)O[C@@H](C)[C@H]1O [TELAVANCIN] | 1 (≈ 0.57 µM) | 0.25 (≈ 0.142 µM) | 1 (≈ 0.57 µM) | 0.5 (≈ 0.285 µM) | 0.5 (≈ 0.285 µM) | 0.5 (≈ 0.285 µM) | 0.5 (≈ 0.285 µM) | 0.5 (≈ 0.285 µM) | 1 (≈ 0.57 µM) | 0.5 (≈ 0.285 µM) | 0.5 (≈ 0.285 µM) | 1 (≈ 0.57 µM) | 0.5 (≈ 0.285 µM) | Activity [14]: inactive; Activity [15]: Active; Activity [16]: Active; Activity [17]: Active; Activity [18]: Active; Activity [19]: inactive; Activity [20]: Active; Activity [21]: Active; Activity [22]: inactive; Activity [23]: inactive; Activity [24]: Active; Activity [25]: Active; Activity [26]: Active; Activity [27]: Active; Activity [28]: Active; Activity [29]: Active; Activity [30]: Active; Activity [31]: Active; Activity [32]: Active; Activity [33]: Active
CN(C)c1cc(NC(=O)CNC(C)(C)C)c(O)c2c1C[C@H]1C[C@H]3[C@H](N(C)C)C(O)=C(C(N)=O)C(=O)[C@@]3(O)C(O)=C1C2=O [TIGECYCLINE] | 0.125 (≈ 0.213 µM) | 0.25 (≈ 0.427 µM) | 0.125 (≈ 0.213 µM) | 0.5 (≈ 0.854 µM) | 0.25 (≈ 0.427 µM) | 0.125 (≈ 0.213 µM) | 0.5 (≈ 0.854 µM) | 0.25 (≈ 0.427 µM) | 0.125 (≈ 0.213 µM) | 0.25 (≈ 0.427 µM) | 0.25 (≈ 0.427 µM) | 0.25 (≈ 0.427 µM) | 0.5 (≈ 0.854 µM) | –
